Reference: ChEMBL document CHEMBL4400516, “A novel cereblon modulator for targeted protein degradation” (Eur J Med Chem, 2019)
The source made the active and inactive calls. The rule behind the calls is not given here.

Experiments:
NCI-H929 = assay: Antiproliferative activity against human NCI-H929 cells after 72 hrs by WST-1 assay; assay type: functional; conditions: NCI-H929, 72 h
How it was run: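 NCI-H929 myeloma cells (RPMI-1640, 10% FBS, 0.05 mM 2-mercaptoethanol) seeded at 30% confluency and dosed the next day. After 72 h, WST-1 reagent added and absorbance at 450 nm read. IC50 from nonlinear log(inhibitor) versus response fit.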

[1] = Toxicity in CB-17/IcrCri SCID mouse xenografted with human TMD8 cells assessed as adverse effect at 50 mg/kg, ip qd for 14 days; assay type: organism-based; conditions: in vivo, 336 h
How it was run: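 TMD8 subcutaneous xenografts in female CB-17/IcrCri-scid mice dosed i.p. at 50 mg/kg daily for 14 days in 20% PEG 400 / 3% Tween 80 in PBS, starting at about 150 mm3 tumours. Animals observed daily for signs of morbidity or mortality.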

[2] = Toxicity in CB-17/IcrCri SCID mouse xenografted with human TMD8 cells assessed as change in body weight at 50 mg/kg, ip qd for 14 days measured twice weekly during compound dosing; assay type: organism-based; conditions: in vivo, 336 h
TMD8 = assay: Antitumor activity against human TMD8 cells xenografted in CB-17/IcrCri SCID mouse assessed as tumor growth inhibition at 50 mg/kg, ip qd for 14 days measured during compound dosing; assay type: functional, organism-based
How it was run: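 Female CB-17/IcrCri-scid mice carried subcutaneous TMD8 tumours in the right flank. Dosing began at about 150 mm3 mean tumour volume: 50 mg/kg i.p. once daily for 14 days in 20% PEG 400 / 3% Tween 80 in PBS, with DMSO as control. Calipers twice weekly; volume = length x width² x 0.5. Mean ± SE, n = 6.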

[3] = biological target: Protein cereblon/Bromodomain-containing protein 2 (Homo sapiens) (UniProt P25440+Q96SW2); assay: Induction of CRBN-mediated BRD2 degradation in human 22RV1 cells up to 1000 nM measured after 24 hrs by immunoblotting analysis; assay type: cell-based
How it was run: (§1)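 22Rv1 prostate cancer cells (RPMI-1640, 10% FBS) given a 24 h dose titration. Lysates in HEPES/Triton X-100 buffer with protease inhibitor, then SDS-PAGE, nitrocellulose transfer and immunoblot.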

[4] = biological target: T1, Protein cereblon/Bromodomain-containing protein 4 (Homo sapiens, UniProt O60885+Q96SW2); assay: Induction of CRBN-mediated BRD4 degradation in human 22RV1 cells in presence of proteasome inhibitor bortezomib by immunoblotting analysis; assay type: cell-based
[5] = biological target: T1, Protein cereblon/Bromodomain-containing protein 4; assay: Induction of Xpress-tagged CRBN (unknown origin)/FALG-tagged BRD4 (unknown origin) protein-protein interaction by immunoblotting analysis; assay type: protein assay
How it was run: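 Cells co-transfected with Xpress-CRBN and FLAG-BRD4 using X-tremeGENE HP. Lysates incubated with anti-FLAG magnetic beads, 4 °C for 3 h. Beads washed in lysis buffer and 500 mM NaCl wash buffer, eluted in SDS sample buffer, and immunoblotted.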

[6] = biological target: T1, Protein cereblon/Bromodomain-containing protein 4; assay: Induction of CRBN-mediated BRD4 degradation in human 22RV1 cells measured after 24 hrs by immunoblotting analysis; assay type: cell-based
[7] = biological target: T1, Protein cereblon/Bromodomain-containing protein 4; assay: Induction of CRBN-mediated BRD4 degradation in human 22RV1 cells in presence of JQ1 by immunoblotting analysis; assay type: cell-based
[8] = biological target: T1, Protein cereblon/Bromodomain-containing protein 4; assay: Induction of CRBN-mediated BRD4 degradation in human 22RV1 cells in presence of neddylation inhibitor MLN4924 by immunoblotting analysis; assay type: cell-based
[9] = biological target: Protein cereblon/Zinc finger protein Aiolos (Homo sapiens) (UniProt Q96SW2+Q9UKT9); assay: Induction of CRBN ubiquitin ligase-mediated IKZF3 degradation in human U266 cells up to 10 uM measured after 12 hrs by immunoblotting analysis
[10] = biological target: Bromodomain-containing protein 4 (Homo sapiens) (UniProt O60885); assay: Induction of BRD4 degradation in CRBN knockdown human 22RV1 cells by immunoblotting analysis
How it was run: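 22Rv1 cells transfected with CRBN siRNA or negative-control siRNA using RNAiMAX. After 48 h, degrader added for 12 h. Lysates in HEPES/Triton X-100 buffer with protease inhibitor, then SDS-PAGE and immunoblot.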

[11] = biological target: T1, Protein cereblon/Bromodomain-containing protein 4; assay: Induction of CRBN-mediated BRD4 degradation in human 22RV1 cells in presence of TD-106 by immunoblotting analysis; assay type: cell-based
CWR22R = assay: Antiproliferative activity against human 22Rv1 cells after 72 hrs by CelTiter-Glo reagent-based luminescence assay; assay type: functional; conditions: 22Rv1, 72 h
How it was run: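 22Rv1 cells, 15,000 per well, exposed to compound at indicated concentrations for 72 hr. Viability read by CellTiter-Glo luminescence; relative growth versus DMSO-treated control. IC50 from nonlinear log(inhibitor) versus response fit.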

[12] = biological target: Protein cereblon/Bromodomain-containing protein 3 (Homo sapiens) (UniProt Q15059+Q96SW2); assay: Induction of CRBN-mediated BRD3 degradation in human 22RV1 cells up to 1000 nM measured after 24 hrs by immunoblotting analysis; assay type: cell-based; how it was run: as §1
Chain of Protein cereblon/Bromodomain-containing protein 3 (Homo sapiens) (Q15059 2-726 limits assumed): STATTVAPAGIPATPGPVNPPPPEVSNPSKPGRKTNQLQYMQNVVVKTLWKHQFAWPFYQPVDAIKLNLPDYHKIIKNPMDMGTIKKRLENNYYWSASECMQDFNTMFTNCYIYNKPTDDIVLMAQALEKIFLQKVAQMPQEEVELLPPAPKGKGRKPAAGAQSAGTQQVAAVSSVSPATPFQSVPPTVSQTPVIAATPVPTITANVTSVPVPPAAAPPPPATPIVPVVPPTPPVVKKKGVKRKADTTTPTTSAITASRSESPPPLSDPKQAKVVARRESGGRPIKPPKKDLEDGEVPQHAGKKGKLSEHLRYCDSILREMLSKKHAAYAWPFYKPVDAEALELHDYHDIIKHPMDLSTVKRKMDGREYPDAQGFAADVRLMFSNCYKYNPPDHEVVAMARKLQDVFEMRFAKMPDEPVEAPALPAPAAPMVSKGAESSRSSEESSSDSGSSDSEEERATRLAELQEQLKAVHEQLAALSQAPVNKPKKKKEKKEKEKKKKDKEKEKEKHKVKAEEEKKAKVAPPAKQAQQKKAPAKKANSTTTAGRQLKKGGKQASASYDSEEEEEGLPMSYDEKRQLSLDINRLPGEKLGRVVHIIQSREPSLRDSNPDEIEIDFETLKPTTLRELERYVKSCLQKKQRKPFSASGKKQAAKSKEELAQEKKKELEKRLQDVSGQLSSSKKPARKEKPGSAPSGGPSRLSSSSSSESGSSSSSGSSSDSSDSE
Chain of Protein cereblon/Bromodomain-containing protein 3 (Homo sapiens) (Q96SW2 whole entry partner): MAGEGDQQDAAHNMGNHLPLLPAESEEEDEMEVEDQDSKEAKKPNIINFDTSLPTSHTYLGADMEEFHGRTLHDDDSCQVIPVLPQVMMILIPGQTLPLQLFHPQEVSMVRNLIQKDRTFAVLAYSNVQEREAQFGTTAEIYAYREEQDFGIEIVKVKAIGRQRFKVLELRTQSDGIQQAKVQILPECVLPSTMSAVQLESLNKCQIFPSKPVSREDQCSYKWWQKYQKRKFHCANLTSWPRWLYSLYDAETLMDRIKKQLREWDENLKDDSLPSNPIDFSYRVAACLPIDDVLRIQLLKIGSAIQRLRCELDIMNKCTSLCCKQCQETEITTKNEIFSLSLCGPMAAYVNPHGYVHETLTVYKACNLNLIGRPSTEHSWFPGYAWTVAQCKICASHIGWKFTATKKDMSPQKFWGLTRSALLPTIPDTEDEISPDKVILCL

T1 sequence (Q96SW2 whole entry, looked up, other chains not shown): as the sequence (Q96SW2 whole entry partner) above
Chain of Protein cereblon/Bromodomain-containing protein 2 (Homo sapiens) (P25440 whole entry, looked up): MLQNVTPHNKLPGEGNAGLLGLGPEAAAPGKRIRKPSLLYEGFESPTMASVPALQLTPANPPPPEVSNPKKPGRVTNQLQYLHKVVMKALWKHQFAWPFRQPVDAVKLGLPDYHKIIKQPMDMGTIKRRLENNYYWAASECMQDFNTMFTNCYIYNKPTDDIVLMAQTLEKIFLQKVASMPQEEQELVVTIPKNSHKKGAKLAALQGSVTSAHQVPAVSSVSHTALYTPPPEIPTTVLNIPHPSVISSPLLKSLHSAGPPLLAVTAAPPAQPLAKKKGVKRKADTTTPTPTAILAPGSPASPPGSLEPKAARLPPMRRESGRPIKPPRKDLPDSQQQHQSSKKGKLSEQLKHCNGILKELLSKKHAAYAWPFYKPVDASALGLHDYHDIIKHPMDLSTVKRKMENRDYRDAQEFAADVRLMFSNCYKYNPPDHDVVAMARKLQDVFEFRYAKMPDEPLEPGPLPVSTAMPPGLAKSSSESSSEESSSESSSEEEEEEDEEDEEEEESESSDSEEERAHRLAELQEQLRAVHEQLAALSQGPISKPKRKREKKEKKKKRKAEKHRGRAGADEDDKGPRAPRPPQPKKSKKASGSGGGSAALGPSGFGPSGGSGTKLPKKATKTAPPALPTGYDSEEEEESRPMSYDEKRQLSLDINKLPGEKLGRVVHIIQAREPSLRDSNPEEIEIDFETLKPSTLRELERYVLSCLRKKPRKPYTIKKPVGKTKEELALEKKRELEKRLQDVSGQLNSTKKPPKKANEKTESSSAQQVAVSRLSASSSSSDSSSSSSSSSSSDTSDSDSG
Chain of Protein cereblon/Bromodomain-containing protein 2 (Homo sapiens) (Q96SW2 whole entry, looked up): as the sequence (Q96SW2 whole entry partner) above
Chain of Protein cereblon/Zinc finger protein Aiolos (Homo sapiens) (Q96SW2 whole entry, looked up): as the sequence (Q96SW2 whole entry partner) above
Chain of Protein cereblon/Zinc finger protein Aiolos (Homo sapiens) (Q9UKT9 whole entry, looked up): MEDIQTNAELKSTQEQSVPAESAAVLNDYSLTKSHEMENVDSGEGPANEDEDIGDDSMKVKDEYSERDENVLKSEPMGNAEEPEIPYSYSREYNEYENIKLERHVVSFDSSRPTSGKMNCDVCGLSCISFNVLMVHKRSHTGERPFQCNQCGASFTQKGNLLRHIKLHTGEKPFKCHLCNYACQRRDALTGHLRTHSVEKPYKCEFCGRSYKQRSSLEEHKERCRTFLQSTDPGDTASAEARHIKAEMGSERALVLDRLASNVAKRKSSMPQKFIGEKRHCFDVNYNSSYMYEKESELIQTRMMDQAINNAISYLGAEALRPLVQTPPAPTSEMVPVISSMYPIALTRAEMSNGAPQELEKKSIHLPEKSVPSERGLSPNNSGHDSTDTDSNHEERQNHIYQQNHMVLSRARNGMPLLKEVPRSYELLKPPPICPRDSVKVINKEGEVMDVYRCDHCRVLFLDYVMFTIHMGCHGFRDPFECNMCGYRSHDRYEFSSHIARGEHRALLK

Nc1cccc2c1C(=O)N(C1CCC(=O)NC1=O)C2=O (configuration not stated) [POMALIDOMIDE]
CC50 (NCI-H929): 35 nM

Nc1cccc2nnn(C3CCC(=O)NC3=O)c(=O)c12 (configuration not stated)
Activity [1]: Non-Toxic
Activity [2]: Non-Toxic
CC50 (NCI-H929): 39 nM
TGI (TMD8): Active

Cc1sc2c(c1C)C(c1ccc(Cl)cc1)=N[C@@H](CC(=O)Nc1cccc(OCCOCCOCCNc3cccc4nnn(C5CCC(=O)NC5=O)c(=O)c34)c1)c1nnc(C)n1-2 (some centres not stated)
Activity [3]: Active
Activity [4]: inactive
Activity [5]: Active
DC50 [6]: 0.32 nM
Activity [7]: inactive
Activity [8]: inactive
Activity [9]: Active
Activity [10]: inactive
Activity [11]: inactive
CC50 (CWR22R): 20.1 nM
Activity [12]: Active

Cc1sc2c(c1C)C(c1ccc(Cl)cc1)=N[C@@H](CC(=O)Nc1ccc(OCCOCCOCCNc3cccc4nnn(C5CCC(=O)NC5=O)c(=O)c34)cc1)c1nnc(C)n1-2 (some centres not stated)
DC50 [6]: 3.3 nM
